Results gathered from unrelated publications.
Protocols differ between the studies behind these lines.
Target: Cytoplasmic tyrosine-protein kinase BMX (BMX, Homo sapiens, UniProt P51813)
Effect on: enzyme activity
Action: inhibitor
One construct used (P51813 1-675): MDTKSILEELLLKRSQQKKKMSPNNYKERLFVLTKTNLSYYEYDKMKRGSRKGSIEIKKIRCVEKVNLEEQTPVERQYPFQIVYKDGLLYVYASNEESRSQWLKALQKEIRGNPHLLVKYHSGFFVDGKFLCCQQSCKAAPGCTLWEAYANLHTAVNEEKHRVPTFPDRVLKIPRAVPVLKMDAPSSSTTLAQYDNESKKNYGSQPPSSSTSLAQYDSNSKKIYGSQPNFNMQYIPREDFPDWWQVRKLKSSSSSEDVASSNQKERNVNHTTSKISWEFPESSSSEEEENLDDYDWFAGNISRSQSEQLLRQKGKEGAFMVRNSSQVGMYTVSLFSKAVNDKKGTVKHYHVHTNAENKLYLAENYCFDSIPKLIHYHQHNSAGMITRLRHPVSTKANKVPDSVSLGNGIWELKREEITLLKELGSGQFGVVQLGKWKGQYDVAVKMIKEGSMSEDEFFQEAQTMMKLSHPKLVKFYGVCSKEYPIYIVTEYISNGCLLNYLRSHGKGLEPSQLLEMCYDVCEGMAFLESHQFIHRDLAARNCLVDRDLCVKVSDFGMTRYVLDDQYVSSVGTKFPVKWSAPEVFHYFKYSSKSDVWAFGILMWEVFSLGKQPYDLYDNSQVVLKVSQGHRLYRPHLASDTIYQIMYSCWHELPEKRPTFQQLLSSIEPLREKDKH

| Structure (SMILES) | method | concentration | remaining activity [%] |
| --- | --- | --- | --- |
| O=C(O)c1ccc2c3c1cccc3c(=O)n1c3ccccc3nc21 |  | 0.5 µM | 96.4 |
| CC(C)(C)c1nc(-c2cccc(NS(=O)(=O)c3c(F)cccc3F)c2F)c(-c2ccnc(N)n2)s1 | radiometric | 1 µM | 75 |
| COc1cc(Cl)c(C(=O)N[C@@H](CN[C@H]2CC[C@@H](N)CC2)Cc2ccc(C#N)cc2)cc1-c1ccc(CN[C@H](C)c2ccc(C)cc2)o1 |  | 1 µM | 72 |
| CC(C)(C)c1nc2c(s1)c1nc(N)ncc1c1ccc(NS(=O)(=O)c3c(F)cccc3F)c(F)c12 | radiometric | 1 µM | 87 |
| Cc1cnc(NC2CCOCC2)nc1-n1cnc(C(=O)NC(CN)c2cc(F)cc(Cl)c2)c1 (stereo not drawn) | radiometric | 1 µM | 117 |
| O=C(Nc1cnn(-c2csc(C(=O)NC3COC3)c2)c1)Nc1c(F)cccc1Cl |  | 5 µM | 96.8 |
| CCN(CC)CCNC(=O)c1c(C)[nH]c(/C=C2\C(=O)Nc3ccc(Cl)cc32)c1C |  | 0.5 µM | 99.3 |
| CCCOc1ccc(OC)c(F)c1C(=O)c1ccc(C(=O)N[C@@H]2CNC[C@H]2NC(=O)c2ccc3[nH]ncc3c2)cc1 |  | 10 µM | 87 |
| Cc1ccc(C(=O)Nc2ccc(CN3CCN(C)CC3)c(C(F)(F)F)c2)cc1C#Cc1cnc2cccnn12 |  | 23.5 nM | 47 |
| COc1cc2ncc(-c3ccccc3)nc2cc1OC |  | 0.5 µM | 92.2 |
| CC(C)(O)[C@H]1CC[C@H](Nc2ccc3ncc(-c4cccc(C(F)(F)F)c4)n3n2)CC1 |  | 1 µM | 71.5 |
| CCN(CC)c1ccc(C2=NNC(=O)CC2C)cc1[N+](=O)[O-] (stereo not drawn) |  | 10 µM | 96 |
| Cc1sc(C(=O)NC2COC2)cc1-n1cc(NC(=O)Nc2c(F)cccc2Cl)cn1 |  | 10 µM | 92.9 |
| COc1ccc(C(=O)Nc2sc3c(c2C(N)=O)CCCC3)cc1OC |  | 0.5 µM | 89.8 |
| Nc1ncnc2occ(-c3ccc(NC(=O)Nc4cc(C(F)(F)F)ccc4F)cc3)c12 |  | 20 µM | 0.5 |
